Measurements as given in ChEMBL document CHEMBL1141798, “Antitubercular constituents from the stem wood of Cinnamomum kotoense” (2005).
≈ marks a conversion by molar mass, not a printed value.

Test system: Mycobacterium tuberculosis
Assay: Antitubercular activity against Mycobacterium tuberculosis 90-221387
Format: functional
Summary of the method: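 Agar proportion method on Middlebrook 7H10 with OADC; compounds serially diluted into molten agar (50-56 °C) to final 100 to 0.8 µg/mL. Inoculum from colonies in 7H9 broth, adjusted to McFarland no. 1, diluted 10-2; 33 µL spotted per quadrant. Incubated 35 °C, 10% CO2, 2 weeks; MIC = lowest concentration completely inhibiting growth.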

CC(=O)c1ccc(C)o1
MIC: 323 µM (≈ 40 µg/mL)

COc1cc(OC)c2c(c1)O[C@H](c1ccc(O)c(OC)c1)[C@H](O)C2
MIC: 151 µM (≈ 50.1 µg/mL)

COc1cc([C@H]2OC[C@H]3[C@@H]2CO[C@@H]3c2cc(OC)c(O)c(OC)c2)cc(OC)c1O (racemic) [SYRINGARESINOL]
MIC: 239 µM (≈ 100 µg/mL)

O=Cc1ccc(O)cc1 [4-HYDROXYBENZALDEHYDE]
MIC: 369 µM (≈ 45 µg/mL)

O=C(O)c1ccccc1 [BENZOIC ACID]
MIC: 328 µM (≈ 40 µg/mL)

CCCCCCCCCCCC(=O)O [DODECANOATE]
MIC: 62.5 µM (≈ 12.5 µg/mL)

C=C1OC(=O)/C(=C/CCCCCCCCCCCCC)[C@@H]1O [ISOOBTUSILACTONE A]
MIC: 22.5 µM (≈ 6.93 µg/mL)

CCCCCCCCCCCCCCCCCCCCCCCCCCCC(O)O [KOTODIOL]
MIC: 117 µM (≈ 50.1 µg/mL)

CCCCCCCCCCCCC/C=C1/C(=O)O[C@@]2(C)O[C@H](CCCCCCCCCCCCC)O[C@@H]12 [KOTOLACTONE A]
MIC: 40.1 µM (≈ 20.9 µg/mL)

C#CCCCCCCCCC/C=C1/C(=O)O[C@@H](C)[C@H]1O [LINCOMOLIDE B]
MIC: 10.2 µM (≈ 2.83 µg/mL)

O=C(O)c1ccc(O)c(O)c1 [PROTOCATECHUIC ACID]
MIC: 649 µM (≈ 100 µg/mL)

CO[C@H]1/C=C/O[C@@]2(C)Oc3c(C)c(O)c4c(O)c(c(/C=N/N5CCN(C)CC5)c(O)c4c3C2=O)NC(=O)/C(C)=C\C=C\[C@H](C)[C@H](O)[C@@H](C)[C@@H](O)[C@@H](C)[C@H](OC(C)=O)[C@@H]1C [RIFAMPIN]
MIC: 0.24 µM (≈ 0.198 µg/mL)

COc1cc(C=O)cc(OC)c1O [SYRINGALDEHYDE]
MIC: 137 µM (≈ 25 µg/mL)

COc1cc(C=O)ccc1O [VANILLIN]
MIC: 82.2 µM (≈ 12.5 µg/mL)
